Source: article PMC4066874 (Immunity, 2014)
Read-outs that look alike come from different tables or passages of the source.

How the values were obtained:
[1] = tested on: experimental autoimmune encephalomyelitis (EAE)
[2] = tested on: primary naïve CD4+ T cells under Th17 cell-polarizing conditions; test: cell proliferation of naïve CD4+ T cells under Th17 cell-polarizing conditions; conditions: not RORγt-dependent
[3] = tested on: IL-17 production in Th17 cell cultures; test: IL-17 production during Th17 cell differentiation in vitro; format: cell-based, mouse; conditions: for effect on IL-17 production in Th17 cell cultures: Digoxin at 10 μM, TMP778 over a much broader dose range; for concentration at which the inhibitory effect on IL-17 production was lost: Th17 cell-polarizing conditions
[4] = tested on: RORγt occupancy at genomic binding sites; test: ChIP-seq for RORγt in Th17 cells treated with compound; format: cell-based, mouse; conditions: for RORγt sites with decreased (lower) ChIP signal: 2.5 μM TMP778, 10 μM TMP920, 96 h
In short: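 Naive CD4+CD62Lhigh CD25− T cells (MACS then FACS sorted) were activated on plate-bound anti-CD3 and anti-CD28 (2 μg/ml each) with IL-6 (20 ng/ml) and TGF-β1 (1 ng/ml), plus IL-23 (10 ng/ml) from 48 h. Test compound (2.5 or 10 μM) or DMSO was present for 96 h. ChIP used anti-RORγt (AFKJS-9), with isotype IgG and RORγt-deficient cells as controls. Sequencing was single-end 36 bp.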

[5] = tested on: GATA3 protein; test: GATA3 protein expression in Th17 cells; format: cell-based, mouse; conditions: Th17 cells treated with compound
[6] = biological target: T1, RORγ (Homo sapiens, UniProt P51449); test: cell-based nuclear receptor reporter
T1 sequence (P51449 1-518): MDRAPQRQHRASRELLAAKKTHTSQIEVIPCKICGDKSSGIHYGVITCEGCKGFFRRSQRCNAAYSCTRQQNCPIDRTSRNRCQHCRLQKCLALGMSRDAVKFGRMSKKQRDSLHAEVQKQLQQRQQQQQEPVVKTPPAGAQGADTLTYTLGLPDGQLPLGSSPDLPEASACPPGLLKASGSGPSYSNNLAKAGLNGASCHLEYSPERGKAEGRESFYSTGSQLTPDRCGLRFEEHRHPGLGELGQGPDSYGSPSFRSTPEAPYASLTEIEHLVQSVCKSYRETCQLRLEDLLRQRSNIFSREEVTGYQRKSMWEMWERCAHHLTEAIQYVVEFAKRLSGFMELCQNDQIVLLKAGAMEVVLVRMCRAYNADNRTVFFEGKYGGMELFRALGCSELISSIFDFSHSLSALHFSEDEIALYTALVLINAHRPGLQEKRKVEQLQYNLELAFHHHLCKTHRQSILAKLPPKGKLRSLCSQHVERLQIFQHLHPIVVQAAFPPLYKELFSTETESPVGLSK

[7] = biological target: T2, RORγt ligand-binding domain (Homo sapiens, UniProt P51449); test: FRET assay, RORγt ligand-binding domain and cofactor peptide SRC1; format: biochemical; conditions: read-out: IC50, inhibition of RORγt binding to the SRC1 peptide in the FRET assay
T2 sequence (P51449 263-518 limits assumed): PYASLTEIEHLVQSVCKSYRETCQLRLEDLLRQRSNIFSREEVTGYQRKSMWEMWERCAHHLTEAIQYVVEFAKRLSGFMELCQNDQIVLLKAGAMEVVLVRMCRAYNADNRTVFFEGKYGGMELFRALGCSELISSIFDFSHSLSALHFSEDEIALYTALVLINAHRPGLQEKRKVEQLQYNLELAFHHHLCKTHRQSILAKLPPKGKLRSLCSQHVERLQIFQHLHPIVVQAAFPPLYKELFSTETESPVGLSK

[8] = tested on: primary naïve CD4+ T cells under Th17 cell-polarizing conditions
[9] = biological target: 22 other nuclear receptors; test: luciferase assays for 22 other nuclear receptors; format: cell-based; conditions: read-out: IC50 in luciferase assays for 22 other nuclear receptors
[10] = tested on: IL-17 production in CD4+ T cells; test: IL-17 production from differentiated Th17 cells; format: cell-based, mouse; conditions: WT CD4+ T cells, MOG35-55 plus IL-23, 4 days
In short: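 Female C57BL/6 mice (8–12 wk) were immunized s.c. in the flanks with MOG35-55 (100 μg/mouse) in CFA containing M. tuberculosis H37Ra extract. Draining LN cells were restimulated with MOG35-55 and IL-23 plus test compound or DMSO for 4 days. They were then given a 4 h PMA/ionomycin/GolgiStop restimulation, fixed and permeabilized, and stained intracellularly for IL-17 and IFNγ in CD4+ cells. Values are mean ± SD.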

[11] = tested on: CCR6- memory human T cells; test: transcription in human CCR6- memory T cells; format: cell-based
[12] = biological target: T3, RORβ (Homo sapiens, UniProt Q92753); test: cell-based nuclear receptor reporter
T3 sequence (Q92753 1-470): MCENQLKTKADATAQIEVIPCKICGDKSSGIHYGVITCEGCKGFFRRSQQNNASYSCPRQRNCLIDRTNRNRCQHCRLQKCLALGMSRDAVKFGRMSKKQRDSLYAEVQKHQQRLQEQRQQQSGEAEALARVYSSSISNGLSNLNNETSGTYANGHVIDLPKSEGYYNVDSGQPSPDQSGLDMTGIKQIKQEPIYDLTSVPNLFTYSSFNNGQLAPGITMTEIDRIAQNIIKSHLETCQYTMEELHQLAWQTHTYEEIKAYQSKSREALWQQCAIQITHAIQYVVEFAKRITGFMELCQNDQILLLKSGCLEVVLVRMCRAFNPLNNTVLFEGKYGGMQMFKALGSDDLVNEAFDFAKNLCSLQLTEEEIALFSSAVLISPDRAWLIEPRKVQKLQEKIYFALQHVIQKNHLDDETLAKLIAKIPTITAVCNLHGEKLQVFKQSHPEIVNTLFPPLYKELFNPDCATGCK

[13] = biological target: T4, RORα (Homo sapiens, UniProt P35398); test: cell-based nuclear receptor reporter
T4 sequence (P35398 1-523): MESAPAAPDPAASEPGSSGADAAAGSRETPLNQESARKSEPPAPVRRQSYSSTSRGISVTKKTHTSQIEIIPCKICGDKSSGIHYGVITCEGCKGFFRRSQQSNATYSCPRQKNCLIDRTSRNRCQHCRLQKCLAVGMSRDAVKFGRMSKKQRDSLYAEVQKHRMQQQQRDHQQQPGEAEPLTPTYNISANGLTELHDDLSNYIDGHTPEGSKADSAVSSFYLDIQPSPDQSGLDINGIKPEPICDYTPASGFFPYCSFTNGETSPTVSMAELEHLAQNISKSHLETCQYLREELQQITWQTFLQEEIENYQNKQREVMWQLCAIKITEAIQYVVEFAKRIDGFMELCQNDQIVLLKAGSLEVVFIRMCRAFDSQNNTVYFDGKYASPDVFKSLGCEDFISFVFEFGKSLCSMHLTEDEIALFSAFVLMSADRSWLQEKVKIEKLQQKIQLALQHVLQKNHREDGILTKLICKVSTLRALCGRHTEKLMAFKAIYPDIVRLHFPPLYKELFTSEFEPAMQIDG

## C[C@H]1O[C@@H](O[C@H]2[C@@H](O)C[C@H](O[C@H]3[C@@H](O)C[C@H](O[C@H]4CC[C@@]5(C)[C@H](CC[C@@H]6[C@@H]5C[C@@H](O)[C@]5(C)[C@@H](C7=CC(=O)OC7)CC[C@]65O)C4)O[C@@H]3C)O[C@@H]2C)C[C@H](O)[C@@H]1O [Digoxin, reference compound]
[1]; per injection, subcutaneous twice daily
  dose that caused mouse death: > 100 µg
[2]
  concentration at which toxic effects on cell growth start: > 10 µM
[3]
  effect on IL-17 production in Th17 cell cultures: specifically inhibited IL-17 production
  concentration at which the inhibitory effect on IL-17 production was lost: < 2.5 µM
[4]; 10 μM Digoxin, 96 h
  effect on RORγt binding: intermediate

## CCS(=O)(=O)c1ccc(CC(=O)Nc2cc(Cl)c(-c3ccccc3OC(F)(F)F)c(Cl)c2)cc1 [GSK805]
[5]
  GATA3 protein expression: increased GATA3 protein expression
[1]; oral, 10 mg/kg daily from day 0
  effect on severity of EAE: efficiently ameliorate the severity of EAE
[1]; oral, 30 mg/kg, day 14
  Th17 cell responses in the CNS: strongly inhibits Th17 cell responses
[3]; GSK805 at 0.5 μM, 4 days
  inhibition of IL-17 production during Th17 cell differentiation: comparable inhibition of IL-17 production as TMP778 at 2.5 μM

## Cc1ccc([C@@H](NC(=O)Cc2ccc3oc([C@@H](O)c4c(C)noc4C)cc3c2)c2ccccc2)c(C)c1 [TMP778]
[6]; read-out: IC50 for luciferase activity in RORγ assays
  IC50: 17 nM
[5]
  GATA3 protein expression: increased expression of GATA3 protein
[1]; subcutaneous twice daily, day 21 after EAE induction
  percentage of IL-17+ T cells in the CNS: most strongly reduced the percentage of IL-17^+ T cells in the CNS
[7]
  IC50: 5 nM
[8]
  concentration at which toxic effects on cell growth start: > 2.5 µM
[9]
  IC50: > 10000 nM
[10]
  inhibition of IL-17 production from differentiated Th17 cells: the most potent inhibition
[11]
  effect on transcription in population depleted for Th17 cells: no differentially expressed genes with a fold cutoff over 1.5
[3]
  effect on IL-17 production in Th17 cell cultures: efficiently decreased IL-17 production
[12]
  IC50 fold higher for RORβ than in RORγ assays: roughly 100 fold
[12]; read-out: IC50 for RORβ, luciferase reporter
  IC50: 1390 nM
[4]; 2.5 μM TMP778
  new RORγt binding sites: 179
  new RORγt binding sites as share of peaks observed with compound: 8.2 % of peaks
[4]
  RORγt sites with decreased (lower) ChIP signal: 55 % of sites
[13]
  IC50 fold higher for RORα than in RORγ assays: roughly 100 fold
[13]; read-out: IC50 for RORα, luciferase reporter
  IC50: 1240 nM

## Cc1ccc(C(NC(=O)Cc2ccc(OCc3c(C)noc3C)cc2)c2ccccc2)c(C)c1 (stereo not shown) [TMP920]
[6]; read-out: IC50 in RORγ assays
  IC50: 1100 nM
[7]
  IC50: 30 nM
[8]
  concentration at which toxic effects on cell growth start: > 10 µM
[9]
  IC50: > 10000 nM
[3]
  concentration at which the inhibitory effect on IL-17 production was lost: < 2.5 µM
[4]
  RORγt sites with decreased (lower) ChIP signal: 77 % of sites
